One assay concerns the target Mu-type opioid receptor (Cavia porcellus, UniProt P97266). The assay is described as follows: Binding affinity against Opioid receptor mu 1 of guinea pig brain membranes using 0.5 nM of [3H]naloxone as radioligand. Summed up:
(§1)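 Incubations in 50 mM Tris buffer, pH 7.4, with 100 mM NaCl and bacitracin (50 μg/mL).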

In assay [1] the target is Kappa-type opioid receptor (Cavia porcellus, UniProt P41144). In words: Binding affinity against Opioid receptor kappa 1 of guinea pig brain membranes using 1 nM of (-)-[3H]ethylketazocine as radioligand. The procedure, abridged:
as §1

Where a name gives a salt, the structure may show the parent alone. Residues, ends and D or L forms follow the SMILES beside them. *: point of attachment. X2 = O=C(N/N=C1/CC[C@@]2(O)[C@H]3Cc4ccc(O)c5c4[C@@]2(CCN3CC2CC2)[C@H]1O5)*; X1 = CN1CC[C@]23c4c5ccc(O)c4O[C@H]2/C(=N\NC(=O)*)CC[C@@]3(O)[C@H]1C5

Chain of Mu-type opioid receptor (P97266 whole entry): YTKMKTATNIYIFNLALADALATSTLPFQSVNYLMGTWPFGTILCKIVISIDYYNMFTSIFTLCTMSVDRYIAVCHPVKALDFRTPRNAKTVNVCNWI
Chain of Kappa-type opioid receptor (P41144 whole entry): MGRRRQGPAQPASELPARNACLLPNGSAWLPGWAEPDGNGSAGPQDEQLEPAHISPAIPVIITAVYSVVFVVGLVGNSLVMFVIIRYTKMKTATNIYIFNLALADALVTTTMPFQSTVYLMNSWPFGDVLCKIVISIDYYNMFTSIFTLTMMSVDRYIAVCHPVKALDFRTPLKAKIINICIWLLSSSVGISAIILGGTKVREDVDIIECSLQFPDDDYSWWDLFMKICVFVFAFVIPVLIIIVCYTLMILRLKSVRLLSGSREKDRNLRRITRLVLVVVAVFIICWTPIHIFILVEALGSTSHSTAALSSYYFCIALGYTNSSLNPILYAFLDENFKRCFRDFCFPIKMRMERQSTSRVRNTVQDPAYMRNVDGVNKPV

What is called Ki is the equilibrium dissociation constant of an inhibitor or competing ligand from its target. `CN1CCC23c4c5ccc(O)c4O[C@H]2/C(=N\NC(N)=O)CC[C@@]3(O)C1C5` (some centres undefined) [OXYMORPHONE SEMICARBAZONE HYDROCHLORIDE]: the Ki on Mu-type opioid receptor was determined as 0.0145 µM; in assay [1] it was 0.179 µM.
For `NC(=O)N/N=C1/CC[C@@]2(O)C3Cc4ccc(O)c5c4C2(CCN3CC2CC2)[C@H]1O5` (some centres undefined) [NALTREXONE SEMICARBAZONE] the same measures were 0.00048 µM and 0.0026 µM.
The like results for `CC[C@H](C)[C@H](NC(=O)[C@H](CCCNC(=N)N)NC(=O)[C@H](CCCNC(=N)N)NC(=O)[C@H](CC(C)C)NC(=O)[C@H](Cc1ccccc1)NC(=O)CNC(=O)CNC(=O)[C@@H](N)Cc1ccc(O)cc1)C(=O)OC` were, in that order, 0.34 µM and 0.04 µM.
Take `CC[C@H](C)[C@H](NC(=O)[C@H](CCCN=C(N)N)NC(=O)[C@H](CCCN=C(N)N)NC(=O)[C@H](CC(C)C)NC(=O)[C@H](Cc1ccccc1)NC(=O)N/N=C1/CC[C@@]2(O)[C@H]3Cc4ccc(O)c5c4[C@@]2(CCN3CC2CC2)[C@H]1O5)C(=O)OC` (X2-FLRRI-OMe): the inhibition constant Ki was 0.0023 µM on Mu-type opioid receptor and 0.0022 µM in assay [1].
Take `CC(C)CC(NC(=O)C(Cc1ccccc1)NC(=O)N/N=C1/CC[C@@]2(O)C3Cc4ccc(O)c5c4C2(CCN3CC2CC2)[C@H]1O5)C(=O)O` (some centres undefined): the Ki is 0.00076 µM on Mu-type opioid receptor and 0.0028 µM in assay [1].
The like results for `CC[C@H](C)[C@H](NC(=O)[C@H](CCCN=C(N)N)NC(=O)[C@H](CCCN=C(N)N)NC(=O)[C@H](CC(C)C)NC(=O)[C@H](Cc1ccccc1)NC(=O)N/N=C1/CC[C@@]2(O)[C@H]3Cc4ccc(O)c5c4[C@@]2(CCN3C)[C@H]1O5)C(=O)OC` (X1-FLRRI-OMe) were, in that order, 0.0155 µM and 0.0098 µM.
The like results for `CC(C)CC(NC(=O)C(Cc1ccccc1)NC(=O)N/N=C1/CC[C@@]2(O)C3Cc4ccc(O)c5c4C2(CCN3C)[C@H]1O5)C(=O)O` (some centres undefined) were, in that order, 0.0148 µM and 0.096 µM.

The values above are taken from ChEMBL document CHEMBL1123307, “Peptides as receptor selectivity modulators of opiate pharmacophores” (J Med Chem, 1986).
